In paper PMC10348038 (Journal of Enzyme Inhibition and Medicinal Chemistry, 2023):
One block for each compound: values may come before it.

Legend:
PD-1/PD-L1 interaction = PD-1/PD-L1 interaction (Homo sapiens, UniProt Q9NZQ7); assay: HTRF PD1/PD-L1 binding assay; settings: IC50 against the PD-1/PD-L1 interaction
MDA-MB-231 cells [1] = assay: CCK-8 cell viability assay, MDA-MB-231; assay type: cell-based; settings: Homo sapiens, MDA-MB-231, 60 h, read-out: IC50 MDA-MB-231
How it was run: (§1)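 Cells grown in DMEM or RPMI-1640 with 10% FBS and 1% penicillin-streptomycin at 37 °C, 5% CO2. Seeded in 96-well plates at densities suited to each line's growth rate and settled 8 h, then exposed 60 h to test compound at 0, 1, 2, 4, 8, 16 and 32 μM from 10 mM DMSO stocks. […] CCK-8 added for 0.5–1 h, OD read at 450 nm, viability normalised to control; mean ± SEM, n = 3.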

MCF-7 = assay: CCK-8 cell viability assay, MCF-7; assay type: cell-based; settings: Homo sapiens, MCF7, 60 h, read-out: IC50 MCF-7
How it was run: as §1

A549 = assay: CCK-8 cell viability assay, A549; assay type: cell-based; settings: Homo sapiens, A549, 60 h, read-out: IC50 A549
How it was run: as §1

HCC827 = assay: CCK-8 cell viability assay, HCC827; assay type: cell-based; settings: Homo sapiens, HCC827, 60 h, read-out: IC50 HCC827
How it was run: as §1

MRC-5 cells = assay: CCK-8 cell viability assay, normal MRC-5 cells; assay type: cell-based; settings: for IC50: Homo sapiens, MRC5, 60 h, read-out: IC50 MRC-5
How it was run: as §1

MDA-MB-231 cells [2] = assay: Colony formation assay; assay type: cell-based; settings: for Clone formation, result in words: positive controls, BMS-202 at 1 µM
How it was run: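 MDA-MB-231 seeded at 500 cells/well in 6-well plates, in triplicate. […] Medium renewed every three days. At two weeks: PBS washes, 15 min fixation in 4% paraformaldehyde, 1% crystal violet stain. Colonies of more than 500 cells counted by image analysis; mean ± SEM, n = 3.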

MDA-MB-231 cells [3] = assay: Wound healing assay; assay type: cell-based
MDA-MB-231 cells [4] = assay: Flow cytometry apoptosis analysis; assay type: cell-based; settings: 48 h
p-AKT1 (Ser473) = assay: Western blot of AKT phosphorylation in MDA-MB-231 cells; assay type: cell-based; settings: 4 μM, 48 h, MDA-MB-231, Western blot
How it was run: (§2)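 MDA-MB-231 cells exposed to test compound at 1, 2 and 4 μM for 48 h. Lysates run on SDS-PAGE and transferred to PVDF. Membranes blocked 2 h in 5% BSA/TBST, then probed overnight at 4 °C with antibodies to AKT, p-AKT, mTOR and p-mTOR (1:1000). Mean ± SEM, n = 3.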

p-mTOR = assay: Western blot of mTOR phosphorylation in MDA-MB-231 cells; assay type: cell-based; settings: 4 μM, 48 h, MDA-MB-231, Western blot
How it was run: as §2

MDA-MB-231 tumour = assay: MDA-MB-231 tumour-bearing nude mouse model; assay type: in vivo, BALB/c nude mice; settings: intraperitoneal, every 2 days, nine administrations, nude mice
How it was run: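 Female BALB/c nude mice. MDA-MB-231 cells (within 10 passages) in PBS:Matrigel 1:1 at 3 × 10^7 cells/mL, 100 μL injected subcutaneously into the axilla. From about 200 mm3, test compound given intraperitoneally every 2 days in normal saline with 30% PEG400; cyclophosphamide as comparator. Tumour volume by callipers as length × width² × 0.5. Study ended when control tumours reached 1500 mm3. Tumours excised and weighed; inhibition rate from treated versus control tumour weight.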

PD-L1 = PD-L1 (Homo sapiens, UniProt Q9NZQ7); assay: Western blot of PD-L1 protein expression in MDA-MB-231 cells; assay type: cell-based; settings: MDA-MB-231, 48 h, 1, 2 and 4 μM
Chain of PD-L1 (Q9NZQ7 19-290): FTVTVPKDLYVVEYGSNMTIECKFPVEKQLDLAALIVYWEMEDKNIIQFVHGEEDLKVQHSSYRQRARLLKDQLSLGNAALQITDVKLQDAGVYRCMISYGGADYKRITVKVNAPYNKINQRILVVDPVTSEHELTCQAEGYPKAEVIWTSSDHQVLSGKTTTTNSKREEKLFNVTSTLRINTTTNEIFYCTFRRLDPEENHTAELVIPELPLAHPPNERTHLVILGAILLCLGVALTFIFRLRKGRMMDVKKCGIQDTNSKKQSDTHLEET
How it was run: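 MDA-MB-231 cells treated 48 h with test compound at 1, 2 and 4 μM, BMS202 as positive control; in a further arm, 4 μM with or without GSK-3β inhibitor (40 nM) for 48 h. Lysates separated by SDS-PAGE, transferred to PVDF, blocked 2 h in 5% BSA/TBST, probed overnight at 4 °C with anti-PD-L1 (1:1000). Mean ± SEM, n = 3.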

PD-L1 mRNA = assay: qPCR of PD-L1 mRNA in MDA-MB-231 cells; assay type: cell-based; settings: MDA-MB-231, 48 h

Chain of PD-1/PD-L1 interaction (Q9NZQ7 19-238 limits assumed): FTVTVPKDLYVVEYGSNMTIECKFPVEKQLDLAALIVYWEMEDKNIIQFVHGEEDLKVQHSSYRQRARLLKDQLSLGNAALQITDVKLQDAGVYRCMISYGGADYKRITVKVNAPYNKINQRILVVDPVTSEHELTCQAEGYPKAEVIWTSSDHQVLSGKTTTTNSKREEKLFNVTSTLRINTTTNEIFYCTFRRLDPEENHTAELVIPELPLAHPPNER

Compound: N#Cc1cccc(COc2cc(OCc3cccc(-c4cc(F)ccc4F)c3F)ccc2CNCCO)c1 [7b-2, 3-[2-[(2-Hydroxy-ethylamino)-methyl]-5-(2,2',5'-trifluoro-biphenyl-3-ylmethoxy)-phenoxymethyl]-benzonitrile]
IC50 (PD-1/PD-L1 interaction): < 1 µM

Compound: CC(=O)O[C@H]1C(=O)[C@@]2(C)[C@H]([C@H](OC(=O)c3ccccc3)[C@]3(O)C[C@H](OC(=O)[C@H](O)[C@@H](NC(=O)c4ccccc4)c4ccccc4)C(C)=C1C3(C)C)[C@]1(OC(C)=O)CO[C@@H]1C[C@@H]2O [paclitaxel, reference compound]
Clone formation, result in words (MDA-MB-231 cells [2]): Few colonies can be observed
Tumour cell apoptosis (MDA-MB-231 cells [4]; 1 μM): approximately 60%

Compound: COc1c(COc2cc(OCc3cccc(C#N)c3)c(CNCCO)cc2Cl)cccc1-c1ccccc1F [13h-3, 3-{4-Chloro-5–(2'-fluoro-2-methoxy-biphenyl-3-ylmethoxy)-2-[(2-hydroxy-ethylamino)-methyl]-phenoxymethyl}-benzonitrile]
IC50 (MDA-MB-231 cells [1]): 4.96 ± 0.82 µM
IC50 (MCF-7): 5.52 ± 0.57 µM
IC50 (A549): 13.5 ± 0.86 µM
IC50 (HCC827): 5.65 ± 0.56 µM
IC50 (MRC-5 cells): 11.1 ± 0.2 µM

Compound: COc1c(COc2ccc(CN[C@H](CO)C(=O)O)c(OCc3cncc(C#N)c3)c2)cccc1-c1ccccc1F [13h-1, N-[2–(5-Cyano-pyridin-3-ylmethoxy)-4-(2'-fluoro-2-methoxy-biphenyl-3-ylmethoxy)-benzyl]-D-serine]
IC50 (MDA-MB-231 cells [1]): 4.67 ± 0.79 µM
IC50 (MCF-7): 4.81 ± 0.45 µM
IC50 (A549): 7.27 ± 0.71 µM
IC50 (HCC827): 6.16 ± 0.76 µM
IC50 (MRC-5 cells): 9.31 ± 0.16 µM

Compound: COc1nc(OCc2cccc(-c3ccccc3)c2C)ccc1CNCCNC(C)=O [BMS-202, reference compound]
Clone formation, result in words (MDA-MB-231 cells [2]): scarce inhibition activity
Migration inhibition, result in words (MDA-MB-231 cells [3]; MDA-MB-231, positive control): can hardly inhibit the cancer cells’ migration

Continued, in another order:

IC50 (MDA-MB-231 cells [1]): 2.68 ± 0.27 µM
IC50 (MCF-7): 4.71 ± 0.44 µM
IC50 (A549): 7.79 ± 0.69 µM
IC50 (HCC827): 3.24 ± 0.09 µM
PD-L1 protein expression, result in words (PD-L1): down-regulated
Compound: Cc1c(COc2ccc(CNCCN)c(OCc3ccccc3)c2)cccc1-c1ccccc1F [12j-4, N^1-[2-Benzyloxy-4-(2'-fluoro-2-methyl-biphenyl-3-ylmethoxy)-benzyl]-ethane-1,2-diamine]
IC50 (MRC-5 cells): 10.3 ± 0.12 µM
IC50 against MRC-5 cells relative to IC50 against MDA-MB-231 cells (MRC-5 cells; selectivity normal vs cancer cells): 3.83 fold
MDA-MB-231 cells' proliferation rate (clone formation) (MDA-MB-231 cells [2]; 1 µM, treated 24 h, colonies after two weeks): 40%
inhibition at 1 µM (MDA-MB-231 cells [3]; Homo sapiens, MDA-MB-231, read-out: Migration inhibition rate): 50%
Apoptotic ratio (MDA-MB-231 cells [4]; 4 μM): exceeded 40.42%
Inhibition rate of AKT type I phosphorylated form expression (p-AKT1 (Ser473)): 90%
Inhibition rate of phosphorylated mTOR expression (p-mTOR): 40%
Tumour inhibition rate (MDA-MB-231 tumour; 10 mg/kg): 39.04%
Tumour inhibition rate (MDA-MB-231 tumour; 20 mg/kg): 62.54%
PD-L1 mRNA, result in words (PD-L1 mRNA): decreased

IC50 (PD-1/PD-L1 interaction): < 1 µM
Compound: N#Cc1cncc(COc2cc(OCc3cccc(-c4cc(F)ccc4F)c3F)ccc2CNCCO)c1 [7b-4, 5-[2-[(2-Hydroxy-ethylamino)-methyl]-5-(2,2',5'-trifluoro-biphenyl-3-ylmethoxy)-phenoxymethyl]-nicotinonitrile]
